CHOP inh: inhibitors of CHOP induction in ER stress response; inhibition, % at 10 µM; actives 3.8% (n = 220,000); AID 2732; CHO-K1 CHOP-promoter luciferase, tunicamycin-induced, 15-18 h;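 active = compounds that reduced the stress-induced luciferase reporter signal by more than about 70% of percent inhibition, limit read from the data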
NOD2-RIPK2 inh: blocks binding of human NOD2 to RIPK2. CHO BLA complementation NOD2-RIPK2, CCF4 ratio. inhibition, % at 4.98 µM. actives 0.38% (n = 360,000); in the data active = inhibition above about 21%
TLR4 MyD88 comp: TLR4-MyD88 interaction inhibition in cells. O00206+Q99836. AID 861. actives 0.18% (n = 200,000). HeLa CL3-4 TLR4/MyD88 BLA complementation, FRET ratio. inhibition, % at 8.4 µM; in the data active = inhibition above about 25%
CHOP UPR activ: apoptotic UPR (CHOP) activation; CHO-CHOP luciferase reporter, luminescence; percent of tunicamycin response over DMSO baseline; activation, % at 10 µM; actives 0.34% (n = 330,000);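 active = at 10 µM dose, activation of 40% or more, normalized to positive control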
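assay system = CHO CHOP reporter cells | amount = 500 CHO-CHOP cells per well | buffer or medium = F12 with 10% FBS | incubation = 16-18 h cell attachment, then 6 h compound exposure, 37 °C | detection = luminescence read with Steady-Glo | read-out = percent activation relative to tunicamycin control | controls = tunicamycin high control, DMSO low control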
TLR9-MyD88 inh: inhibitors of human TLR9-MyD88 binding; Q9NR96+Q99836; CHO BLA complementation TLR9-MyD88, CCF4 FRET ratio; inhibition, % at 4.98 µM; actives 0.21% (n = 340,000); AID 504734;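 active = inhibition above the mean over all tested compounds plus 3 SD, cut at about 21% in these data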
Target sequence (Q99836 whole entry, looked up): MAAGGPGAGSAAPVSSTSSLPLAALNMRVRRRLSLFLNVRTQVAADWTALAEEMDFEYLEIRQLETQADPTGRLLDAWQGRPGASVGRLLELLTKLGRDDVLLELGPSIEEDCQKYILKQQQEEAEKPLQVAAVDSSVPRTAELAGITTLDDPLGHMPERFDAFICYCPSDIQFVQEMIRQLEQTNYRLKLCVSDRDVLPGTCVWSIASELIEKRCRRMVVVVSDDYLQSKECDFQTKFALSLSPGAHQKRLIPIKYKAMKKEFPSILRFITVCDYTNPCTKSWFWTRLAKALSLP
Target sequence (Q9NR96 whole entry, looked up): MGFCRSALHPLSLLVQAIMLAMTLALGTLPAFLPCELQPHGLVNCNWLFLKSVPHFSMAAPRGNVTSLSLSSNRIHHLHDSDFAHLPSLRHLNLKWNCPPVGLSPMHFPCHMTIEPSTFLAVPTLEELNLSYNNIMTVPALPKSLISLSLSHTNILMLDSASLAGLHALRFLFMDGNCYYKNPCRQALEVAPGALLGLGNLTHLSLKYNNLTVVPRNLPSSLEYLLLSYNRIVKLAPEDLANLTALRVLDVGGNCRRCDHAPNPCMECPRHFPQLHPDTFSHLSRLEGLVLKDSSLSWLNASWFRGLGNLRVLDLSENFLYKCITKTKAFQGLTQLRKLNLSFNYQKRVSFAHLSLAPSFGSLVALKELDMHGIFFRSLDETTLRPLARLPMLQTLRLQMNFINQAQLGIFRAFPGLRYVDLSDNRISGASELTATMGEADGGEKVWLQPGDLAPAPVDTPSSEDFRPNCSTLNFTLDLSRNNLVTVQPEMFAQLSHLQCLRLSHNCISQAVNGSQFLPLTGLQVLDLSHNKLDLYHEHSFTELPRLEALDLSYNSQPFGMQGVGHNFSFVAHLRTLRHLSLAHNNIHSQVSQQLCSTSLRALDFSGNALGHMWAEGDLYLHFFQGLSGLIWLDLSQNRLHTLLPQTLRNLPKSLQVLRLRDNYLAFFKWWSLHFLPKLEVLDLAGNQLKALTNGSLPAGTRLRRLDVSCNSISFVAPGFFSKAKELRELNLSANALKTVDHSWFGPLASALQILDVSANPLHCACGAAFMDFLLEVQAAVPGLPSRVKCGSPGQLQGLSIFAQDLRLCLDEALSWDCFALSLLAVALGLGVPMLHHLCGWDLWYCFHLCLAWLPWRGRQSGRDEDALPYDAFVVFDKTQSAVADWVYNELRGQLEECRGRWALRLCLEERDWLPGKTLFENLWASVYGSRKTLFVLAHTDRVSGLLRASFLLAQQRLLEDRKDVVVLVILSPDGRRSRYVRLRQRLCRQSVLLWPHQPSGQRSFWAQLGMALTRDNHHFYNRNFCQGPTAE
UPR XBP1 act: activators of adaptive arm of unfolded protein response (XBP1); CHO-XBP1 luciferase reporter, IRE1-XBP1 UPR activation, luminescence; percent of tunicamycin response, DMSO as zero; activation, % at 20 µM; actives 0.33% (n = 330,000);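 active = versus positive control, 20 µM dose yields 30% or more activation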
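Assay system: CHO-XBP1 luciferase reporter cells; Schedule: 6 h treatment, 37 °C; Detection: glow luminescence from Steady-Glo reagent; Benchmarks: high control tunicamycin 10 µg/mL final, low control DMSO vehicle only.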
Numbers stand for hits; 0 = inactive; - = no result shown; ! = not confirmed by another sample. Shown is part of a subset that was picked to be rich in hits.

SMILES	CHOP inh	NOD2-RIPK2 inh	TLR4 MyD88 comp	CHOP UPR activ	TLR9-MyD88 inh	UPR XBP1 act
COc1ccc(CNC(=O)Cn2nc(C(F)(F)F)c3c2CCC3)cc1	0	0	0	0	0	0
CNc1c(-n2cc(C(=O)OC)c(C(=O)OC)c2C(=O)OC)c(=O)n(C)c(=O)n1C	-	0	-	0	0	0
CC(C)c1cc(Br)ccc1OCCCN1C(=O)NC(C)(C)C1=O	73	0	0	0	0	0
O=C(Nc1ccc2ncccc2c1)c1cc(Cl)ccc1Cl	0	0	0	0	0	0
COc1ccccc1C(=O)Oc1cc(C)[nH]c(=O)c1[N+](=O)[O-]	0	0	0	0	0	0
CN(C)S(=O)(=O)c1ccc(N2CCCC2)c(C(=O)Nc2nc3c(ccc4ccccc43)s2)c1	0	0	0	0	0	0
CC(=O)N1CCN(c2ccc(NC(=S)NC(=O)COc3ccc(C(C)(C)C)cc3)cc2)CC1	76	0	0	0	0	0
O=C(CSc1nccc(=O)[nH]1)Nc1cc(C(F)(F)F)ccc1N1CCOCC1	-	0	-	0	0	0
Cc1cc(OCc2cc(C(=O)NCCN3CCCCC3CO)no2)cc(C)c1Cl (stereo not drawn)	-	0	-	0	0	0
Cc1cc(O)c(C(C)C)cc1C1(c2cc(C(C)C)c(O)cc2C)OC(=O)c2ccccc21	106	0	-	0	0	0
CCOC(=O)CN(C(=O)CSc1nnc2c(n1)[nH]c1c(C)cc(C)cc12)c1ccccc1	82	-	0	-	-	-
O=C1/C(=C\c2ccco2)CCC/C1=C\c1ccco1	87	0	0	0	0	0
CC(C)n1c(=O)c2ccccc2n1CC(=O)N1CCOCC1	-	0	-	-	-	-
Fc1cccc(C2CC(c3cccc(Br)c3)Nc3nnnn32)c1 (stereo not drawn)	83	0	0	0	0	0
COc1ccc(C(=O)OCc2cc3cccc(C)c3[nH]c2=O)cc1	81	0	0	0	0	0
Cc1ccc(-c2cc3ccccc3nc2N2CCOCC2)cc1	72	0	0	0	-	0
O=[N+]([O-])c1ccccc1Nc1c2ccccc2nc2ccccc12	93	0	0	0	0	0
COc1cc(/C=N/NC(=O)c2ccc(COc3ccccc3Cl)o2)cc(Br)c1O	0	0	0	0	0	0
COc1ccc(C(=O)c2ccccc2)c2c(O)ccc(C(=O)c3ccccc3)c12	86	0	0	0	0	0
CCn1ccnc1CN(C)Cc1nc(Cc2cccc(C(F)(F)F)c2)no1	0	0	0	0	0	0
Cc1ccc2oc(-c3ccc(NC(=O)c4ccc5c(c4)OCO5)cc3)nc2c1	0	0	0	0	0	0
Cc1ccccc1OCc1nnc(SCC(=O)Nc2ccc3nc(SCC(=O)Nc4ccccc4)sc3c2)n1C	0	0	0	0	0	0
CN1C[C@@H]2[C@@H]3C(=O)N(Cc4ccccc4)C(=O)[C@@H]3[C@](C)(C1=O)N2C(=O)c1ccc(Cl)cc1	-	0	-	0	0	0
COc1cc2c(cc1NC(=O)CN1C(=O)NC3(CCc4ccccc43)C1=O)oc1ccccc12 (stereo not drawn)	79	0	0	0	0	0
COC(=O)c1c(C)oc2ccc(OC(=O)c3cccs3)cc12	86	0	0	0	0	0
SMILES	CHOP inh	NOD2-RIPK2 inh	TLR4 MyD88 comp	CHOP UPR activ	TLR9-MyD88 inh	UPR XBP1 act
O=C(Nc1ccc(N2CCCCC2)cc1)c1ccccn1	94	0	0	0	0	0
CCOC(=O)c1ccc(NC(=O)Nc2ccc3c4c(cccc24)C(=O)N3CC)cc1	83	0	0	0	0	0
Cc1ccc(CN2CCN(C(=O)c3ccncc3)CC2)cc1	0	0	0	0	0	0
O=C(c1ccccc1)c1nn(-c2ccccc2)c(=O)cc1C(F)(F)F	0	0	0	0	0	0
C=CCO/N=C(/C)c1c(O)c(CC)c(-c2ccccc2)n(-c2ccccc2)c1=O	72	0	0	0	0	0
Clc1ccccc1C(c1ccccc1)(c1ccccc1)n1ccnc1	88!	0	0	0	0	0
Cc1ccsc1C(=O)OCC(=O)NC1CC1	-	0	-	0	0	0
O=C(O)c1c[nH]c2ccc([N+](=O)[O-])cc2c1=O	-	0	-	-	0	-
COc1c2occc2c(OC)c2c(=O)cc(C(F)(F)C(F)(F)F)oc12	83	0	0	0	0	0
O=c1c2ccc(Cl)cc2[nH]c(=S)n1CCC1=CCCCC1	84	0	0	0	0	0
OC1(c2ccc(F)cc2)CCN(Cc2nnnn2Cc2cccs2)CC1	0	0	0	0	0	0
CCc1c(C)sc(NC(=O)c2cc(-c3cc(OC)ccc3OC)on2)c1C#N	86	0	0	0	0	0
CC(Sc1ccc(Cl)cc1)C(=O)Nc1ccc(S(=O)(=O)N2CCOCC2)cc1 (stereo not drawn)	0	0	0	0	0	0
CC(C)[C@H](NS(=O)(=O)c1ccccc1)C(=O)OCc1cc([N+](=O)[O-])cc2c1OCOC2	-	0	-	-	0	-
Cc1cc(NC(=O)CSc2nc(C(C)C)nc3sc(C)c(C)c23)no1	85	0	0	0	0	0
Cc1cc(N/N=C/c2ccc(Cl)cc2Cl)nc(NCc2ccccc2)n1	0	0	0	0	0	0
COC(=O)/C=C1\OCc2ccc(C)cc21	-	0	-	-	-	-
COC(=O)c1sccc1S(=O)(=O)Nc1ccc(C(O)(C(F)(F)F)C(F)(F)F)cc1	-	0	-	-	-	-
COC(=O)c1cccc(NC(=O)CN2CCOCC2)c1	72	0	0	0	0	0
CCn1c(C)cc(/C=C2\SC(=O)N(CC(=O)Nc3ccc(C)c(C)c3)C2=O)c1C	93.3	0	0	0	0	0
CC(=O)Nc1cccc(NC(=O)C(C)N2c3cccc4cccc(c34)S2(=O)=O)c1 (stereo not drawn)	-	0	-	0	0	0
COc1ccc(OC)c(NC(=O)c2ccccc2SC)c1	0	0	0	0	0	0
CCOc1ccc(/C=N/Nc2ccc(C(F)(F)F)cc2[N+](=O)[O-])cc1O	0	0	0	0	0	0
N#CC1=C(SCC(=O)NC23CC4CC(CC(C4)C2)C3)NC(=O)C(C#N)C12CCCCC2 (stereo not drawn)	85	0	0	0	0	0
COc1cccc(NC(=O)c2ccccc2Oc2ccccc2)c1	-	0	-	0	0	0
CC1(C)CC(=O)C2=C(C1)NC(Nc1nc3ccccc3o1)=NC2c1ccccn1 (stereo not drawn)	0	0	0	0	0	0
Cc1sc2ncnc(SCc3ccco3)c2c1C	71	0	0	0	0	0
COC(=O)Cc1c(O)ccn(Cc2cccc3ccccc23)c1=O	0	0	0	0	0	0
COc1ccccc1-n1cnc2cc(NS(=O)(=O)c3ccc(Br)cc3)ccc21	79	0	0	0	0	0
O=C(CSc1nc2ccccc2c(=O)n1Cc1ccc(F)cc1)NCc1cccs1	82	0	0	0	0	0

Source: PubChem BioAssay
